We go through one compound from ChEMBL document CHEMBL4371095, “Triazole-Based Inhibitors of the Wnt/β-Catenin Signaling Pathway Improve Glucose and Lipid Metabolisms in Diet-Induced Obese Mice” (J Med Chem, 2019).

The nature of data set [1]: Inhibition of Wnt3a activated Wnt/beta-catenin signaling (unknown origin) expressed in HEK293 cells harboring TCF/LEF-responsive luciferase preincubated with cells followed by Wnt3a addition and measured after 24 hrs by luciferase reporter gene assay. The format is cell-based. The settings on record: Homo sapiens. The essentials:
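HEK293 cells stably carrying TOPFlash/GFP were plated at 2000/well in DMEM with 10% FBS and kept overnight at 37 °C. Compound was pin-transferred, then recombinant human Wnt-3a was added (200 ng/mL working stock). After 24 h at 37 °C, ONE-Glo luminescence was read after 30 min. IC50 is mean ± SE from three independent experiments.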

Data set [2] relates to HEK293. The experiment in a line: Inhibition of Wnt3a activated Wnt/beta-catenin/Axin signaling (unknown origin) expressed in HEK293 cells assessed as stabilization of Axin1 protein at 1 to 10 uM after 2 hrs by Western blot method. In kind it is cell-based. Particulars: Homo sapiens. Summed up:
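HEK293 cells stimulated with WNT3a were treated with compound for 2 h. Cells were lysed in 10 mM HEPES, 100 μM EDTA, 10 mM KCl, 0.5% NP40, protein was quantified by BCA, and β-catenin and Axin1 were resolved on 10% SDS-PAGE and immunoblotted.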

Data set [3] concerns HEK293. In words: Inhibition of Wnt/beta-catenin signaling (unknown origin) expressed in HEK293 cells assessed as increase in GSK3beta binding to beta-catenin after 12 hrs by immunoprecipitation method. In kind it is cell-based. Particulars: Homo sapiens.
Data set [4] relates to HEK293. The experiment in a line: Inhibition of Wnt/beta-catenin signaling (unknown origin) expressed in GSK3beta knock down HEK293 cells harboring TCF/LEF-responsive luciferase assessed as luminescence at 20 nM measured after 24 hrs by luciferase reporter gene assay relative to control. The format is cell-based. Particulars: Homo sapiens. Also on record: scale not given: the % may be the effect or the level left. Summed up:
(§1)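 HEK293 cells were transfected with siRNA against GSK3β, Axin or CK1α using RNAiMAX for 36 h. Cells were then treated with or without compound at 20 nM for 24 h, and TCF/LEF luciferase reporter activity was read.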

Data set [5] has as its system HEK293. In words: Inhibition of Wnt/beta-catenin signaling (unknown origin) expressed in Axin1 knock down HEK293 cells harboring TCF/LEF-responsive luciferase assessed as luminescence at 20 nM measured after 24 hrs by luciferase reporter gene assay relative to control. In kind it is cell-based. Also on record: scale not given: the % may be the effect or the level left. The settings on record: Homo sapiens. The essentials: as §1

The next data set has as its system SW480. In words: Inhibition of Wnt/beta-catenin signaling in human SW480 cells harboring APC mutant at 50 nM after 24 hrs by luciferase reporter gene assay. In kind it is cell-based.
Data set [6] can be described thus: Cmax in mouse at 10 mg/kg, po administered as single dose by LC-MS analysis. The format is ADME, organism-based. Further details: dose 10 mg/kg, route oral. The settings on record: in vivo. The essentials: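 Compound was dissolved at 1 mg/ml in 10% Kolliphor EL and 10% polyethylene glycol in saline. Ten mice were split into intravenous and oral groups and given a single 10 mg/kg dose. Tail-vein blood was sampled at several time points and analysed by LC/MS/MS.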

The nature of data set [7]: Toxicity in high fat diet fed mouse up to 200 mg/kg, ip by LC-MS analysis. Particulars: in vivo. The format is organism-based.
The test system of data set [8] is Mus musculus. The experiment in a line: Decrease in hepatic FASN mRNA level in high fat diet fed C57BL/6J mouse at 40 mg/kg, ip administered every 2 days for 11 weeks by qPCR analysis. The format is functional, organism-based. Summed up:
(§2)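 Male mice, 8 weeks old, fed a 45% kcal fat diet for 6 weeks, then dosed i.p. every 2 days in corn oil vehicle for 11 weeks. Liver mRNA of the indicated genes was quantified at sacrifice; mean ± SEM, n = 5 per group.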

The test system of data set [9] is Mus musculus. In words: Decrease in hepatic […] mRNA level in high fat diet fed C57BL/6J mouse at 40 mg/kg, ip administered every 2 days for 11 weeks by qPCR analysis. In kind it is functional, organism-based. The essentials:
as §2

Data set [10] has as its system Mus musculus. In words: Effect on hepatic ACAT2 mRNA level in normal chow diet fed C57BL/6J mouse at 40 mg/kg, ip administered every 2 days for 11 weeks by qPCR analysis. The format is ADME, organism-based. The settings on record: in vivo. Summed up:
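Male mice, 8 weeks old, kept on normal chow throughout and dosed i.p. every 2 days in corn oil vehicle for 11 weeks. Body weight gain, liver/body weight ratio, and liver mRNA of the indicated genes were measured at sacrifice; mean ± SEM, n = 5 per group where stated.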

In data set [11] the test system is Mus musculus. The experiment in a line: Decrease in hepatic lipid accumulation in high fat diet fed C57BL/6J mouse at 40 mg/kg, ip administered every 2 days for 11 weeks. The format is functional, organism-based. The essentials:
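Male mice, 8 weeks old, 24–27 g, given a 45% kcal fat diet for 6 weeks, then dosed i.p. every 2 days in corn oil vehicle with the diet continued. Sacrifice was about 24 h after the last dose. Liver was examined by H&E. Liver and serum triglyceride were measured by kit. Serum chemistry was included, and liver/body weight ratio was calculated.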

Data set [12] in a line: Toxicity in high fat diet fed C57BL/6J mouse assessed as serum AST level at 40 mg/kg, ip administered every 2 days for 11 weeks (reference value: 131 +/- 15.6 U/L). The format is organism-based. Particulars: in vivo.
Data set [13] in a line: Toxicity in high fat diet fed C57BL/6J mouse assessed as serum LDH level at 40 mg/kg, ip administered every 2 days for 11 weeks (reference value: 469 +/- 67 U/L). Particulars: in vivo. The format is organism-based.
Data set [14] in a line: Toxicity in high fat diet fed C57BL/6J mouse assessed as serum BUN level at 40 mg/kg, ip administered every 2 days for 11 weeks (reference value: 17.3 +/- 0.5 mg/dl). The format is organism-based. The settings on record: in vivo.
Data set [15] is described as follows: Toxicity in normal chow diet fed C57BL/6J mouse assessed as serum alkaline phosphatase level at 40 mg/kg, ip administered every 2 days for 11 weeks (reference value: 66.5 +/- 1.8 U/L). The format is organism-based. Particulars: in vivo.
The nature of data set [16]: Toxicity in normal chow diet fed C57BL/6J mouse assessed as serum AST level at 40 mg/kg, ip administered every 2 days for 11 weeks (reference value: 119 +/- 28.3 U/L). In kind it is organism-based. Particulars: in vivo.
A short description of data set [17]: Toxicity in normal chow diet fed C57BL/6J mouse assessed as serum BUN level at 40 mg/kg, ip administered every 2 days for 11 weeks (reference value: 19 +/- 1.8 mg/dl). The format is organism-based. Particulars: in vivo.

Activity calls are given as the source filed them. The calls are words filed in the database; no cut-off is given here.

With `Cc1ccccc1-n1nnc(C(=O)Nc2ccc3ccccc3n2)c1C`, in data set [1], the IC50 turned out to be 4.1 nM. The inhibition result with HEK293 [2], in the data set on HEK293 [3] and in the data set on SW480 was “Active” throughout. Besides, the Activity with HEK293 [4] is 69%; with HEK293 [5], 41%; in data set [7] it was “Non-Toxic”; with Mus musculus [10] it was “Non-Toxic”; in data set [12], 94.8 U/L; in [13], 313 U/L. For the same compound, the Activity in data set [14] turned out to be 14.8 mg/dL; in data set [15], 57.5 U/L; in data set [16] it was 74.5 U/L; in data set [17], 21.8 mg/dL. Moreover, in data set [6], the Cmax turned out to be 2200 ng/mL. Further, the result in the data set with Mus musculus [8], in the data set on Mus musculus [9] and in the data set on Mus musculus [11] was Active.
